Experimental findings from ChEMBL document CHEMBL1138056, “Potent benzimidazole sulfonamide protein tyrosine phosphatase 1B inhibitors containing the heterocyclic (S)-isothiazolidinone phosphotyrosine mimetic” (J Med Chem, 2006) are described below.

The structures appear in SMILES notation.

Data set [1] is described as follows: Permeability across Caco-2 cell membrane. It is filed as ADME, cell-based. The note with it: human, read-out: permeability. On the technique in general: Passage across Caco-2 layers is used to estimate intestinal permeability.
The target of data set [2] is T1, Tyrosine-protein phosphatase non-receptor type 1 (Homo sapiens, UniProt P18031).
T1 sequence (P18031 whole entry): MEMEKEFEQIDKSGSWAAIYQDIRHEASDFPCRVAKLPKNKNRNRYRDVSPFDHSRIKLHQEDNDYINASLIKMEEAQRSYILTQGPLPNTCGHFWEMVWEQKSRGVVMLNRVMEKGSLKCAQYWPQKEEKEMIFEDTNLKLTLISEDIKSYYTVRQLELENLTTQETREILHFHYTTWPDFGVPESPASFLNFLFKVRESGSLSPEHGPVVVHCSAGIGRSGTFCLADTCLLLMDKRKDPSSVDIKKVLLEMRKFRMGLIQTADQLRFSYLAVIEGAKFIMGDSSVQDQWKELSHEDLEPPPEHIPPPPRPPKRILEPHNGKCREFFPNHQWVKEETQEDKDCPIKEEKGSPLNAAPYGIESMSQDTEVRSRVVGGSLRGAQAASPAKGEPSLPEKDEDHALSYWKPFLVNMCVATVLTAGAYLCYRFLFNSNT
Description: Inhibition of PTP1B by pNPP assay.

Data set [3] has as its target T2, Tyrosine-protein phosphatase non-receptor type 1 (Homo sapiens) (UniProt P18031).
T2 sequence (whole entry): T1 sequence (P18031 whole entry)
Description: Increase in phosphorylation level of human insulin receptor transfected in HEK293 cells at 80 uM. It is filed as functional, cell-based. In short, it runs like this: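 HEK293-MSR cells cotransfected with full-length human PTP1B and insulin receptor plasmids, attached 24 h, then treated 16 h in serum-free DMEM (0.4% DMSO final). Lysed on ice; IR phosphorylated at Y1162/Y1163 measured by ELISA and normalized to total protein (BCA). Expressed as fold shift; averages of triplicates from the same day.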

Turning to `O=C1C[C@@H](c2ccc(C[C@H](NS(=O)(=O)c3cccc(F)c3)c3nc4ccccc4[nH]3)cc2F)S(=O)(=O)[N-]1.[Na+]`, in data set [1], the Papp is less than 0.1 ×10⁻⁶ cm/s. Besides, the IC50 in data set [2] is 15 nM. This molecule registered an Activity in data set [3] of 1.1.

Broadly, the IC50 is the concentration needed to halve the response being measured. A high value points to weaker potency in that assay.
